In ChEMBL document CHEMBL4689842, “EUbOPEN Chemogenomics Library wave 1” (2021):

Tested on: HEK-293T
Experiment: Multiplex assay against HEK293T;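 as to Population Tubulin-Different-Phenotype (%): share of the cells with healthy nuclei that show this phenotype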
Assay type: toxicity, cell-based
Details: human
Procedure, shortened: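 With compound added, live cells were imaged on a CQ1 microscope at 37°C and 5% CO2; staining with Hoechst33342, BioTracker Green Microtubule Cytoskeleton Dye, MitoTracker Red and Annexin V Alexa Fluor 680 had been done at seeding. The CellPathfinder machine-learning gating scheme split cells into Hoechst high-intensity objects or normal cells, normal cells into healthy, pyknosed or fragmented nuclei, and pyknosed cells into mitotic or apoptotic. The tubulin, mitochondrial-mass and membrane-permeability phenotypes are per cents of healthy-nucleus cells.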

[1] = 12 h, 1 µM, compound concentration 1 uM, replicate 1
[2] = 12 h, 1 µM, compound concentration 1 uM, replicate 2
[3] = 12 h, 10 µM, compound concentration 10 uM, replicate 1
[4] = 12 h, 10 µM, compound concentration 10 uM, replicate 2
[5] = 24 h, 1 µM, compound concentration 1 uM, replicate 1
[6] = 24 h, 1 µM, compound concentration 1 uM, replicate 2
[7] = 24 h, 10 µM, compound concentration 10 uM, replicate 1
[8] = 24 h, 10 µM, compound concentration 10 uM, replicate 2
[9] = 48 h, 1 µM, compound concentration 1 uM, replicate 1
[10] = 48 h, 1 µM, compound concentration 1 uM, replicate 2
[11] = 48 h, 10 µM, compound concentration 10 uM, replicate 1
[12] = 48 h, 10 µM, compound concentration 10 uM, replicate 2

**Q.** What does the source list for `Nc1nc2c(c(N3CCNCC3)n1)CCC1=C2[C@@H]2CCCC[C@@H]2O1`?
**A.** Population Apoptotic (%) [1]: 34%; Population Fragmented Nuclei (%) [1]: 7%; Population Hoechst High Intensity Objects (%) [1]: 10%; Population Membrane Permeable-Phenotype (%) [1]: 3%; Population Mitochondria Different-Phenotype (%) [1]: 82%; Population Mitotic Cells (%) [1]: 65%; Population Normal (%) [1]: 89%; Population Pyknosed Nuclei (%) [1]: 50%; Population Tubulin-Different-Phenotype (%) [1]: 48%; Total Cell Count [1]: 236; Population Apoptotic (%) [2]: 21%; Population Fragmented Nuclei (%) [2]: 4%; Population Healthy Nuclei (%) [2]: 41%; Population Hoechst High Intensity Objects (%) [2]: 4%; Population Membrane Permeable-Phenotype (%) [2]: 6%; Population Mitochondria Different-Phenotype (%) [2]: 33%; Population Mitotic Cells (%) [2]: 78%; Population Normal (%) [2]: 95%; Population Pyknosed Nuclei (%) [2]: 53%; Population Tubulin-Different-Phenotype (%) [2]: 25%; Total Cell Count [2]: 217; Population Apoptotic (%) [3]: 76%; Population Fragmented Nuclei (%) [3]: 7%; Population Healthy Nuclei (%) [3]: 33%; Population Hoechst High Intensity Objects (%) [3]: 15%; Population Membrane Permeable-Phenotype (%) [3]: 4%; Population Mitochondria Different-Phenotype (%) [3]: 97%; Population Mitotic Cells (%) [3]: 23%; Population Normal (%) [3]: 84%; Population Pyknosed Nuclei (%) [3]: 59%; Population Tubulin-Different-Phenotype (%) [3]: 98%; Total Cell Count [3]: 238; Population Apoptotic (%) [4]: 58%; Population Fragmented Nuclei (%) [4]: 5%; Population Healthy Nuclei (%) [4]: 32%; Population Hoechst High Intensity Objects (%) [4]: 7%; Population Membrane Permeable-Phenotype (%) [4]: 1%; Population Mitochondria Different-Phenotype (%) [4]: 88%; Population Mitotic Cells (%) [4]: 41%; Population Normal (%) [4]: 92%; Population Pyknosed Nuclei (%) [4]: 61%; Population Tubulin-Different-Phenotype (%) [4]: 95%; Total Cell Count [4]: 200; Population Apoptotic (%) [5]: 49%; Population Fragmented Nuclei (%) [5]: 12%; Population Healthy Nuclei (%) [5]: 59%; Population Hoechst High Intensity Objects (%) [5]: 10%; Population Membrane Permeable-Phenotype (%) [5]: 1%; Population Mitochondria Different-Phenotype (%) [5]: 70%; Population Mitotic Cells (%) [5]: 50%; Population Normal (%) [5]: 89%; Population Pyknosed Nuclei (%) [5]: 28%; Population Tubulin-Different-Phenotype (%) [5]: 47%; Total Cell Count [5]: 298; Population Apoptotic (%) [6]: 18%; Population Fragmented Nuclei (%) [6]: 8%; Population Hoechst High Intensity Objects (%) [6]: 3%; Population Membrane Permeable-Phenotype (%) [6]: 2%; Population Mitochondria Different-Phenotype (%) [6]: 29%; Population Mitotic Cells (%) [6]: 81%; Population Normal (%) [6]: 96%; Population Pyknosed Nuclei (%) [6]: 32%; Population Tubulin-Different-Phenotype (%) [6]: 29%; Total Cell Count [6]: 264; Population Apoptotic (%) [7]: 80%; Population Fragmented Nuclei (%) [7]: 8%; Population Healthy Nuclei (%) [7]: 40%; Population Hoechst High Intensity Objects (%) [7]: 27%; Population Membrane Permeable-Phenotype (%) [7]: 0%; Population Mitotic Cells (%) [7]: 19%; Population Normal (%) [7]: 72%; Population Pyknosed Nuclei (%) [7]: 51%; Population Tubulin-Different-Phenotype (%) [7]: 95%; Total Cell Count [7]: 241; Population Apoptotic (%) [8]: 81%; Population Fragmented Nuclei (%) [8]: 3%; Population Healthy Nuclei (%) [8]: 42%; Population Hoechst High Intensity Objects (%) [8]: 16%; Population Membrane Permeable-Phenotype (%) [8]: 2%; Population Mitochondria Different-Phenotype (%) [8]: 100%; Population Mitotic Cells (%) [8]: 18%; Population Normal (%) [8]: 83%; Population Pyknosed Nuclei (%) [8]: 54%; Population Tubulin-Different-Phenotype (%) [8]: 100%; Total Cell Count [8]: 190; Population Apoptotic (%) [9]: 36%; Population Healthy Nuclei (%) [9]: 79%; Population Hoechst High Intensity Objects (%) [9]: 7%; Population Membrane Permeable-Phenotype (%) [9]: 1%; Population Mitochondria Different-Phenotype (%) [9]: 25%; Population Mitotic Cells (%) [9]: 63%; Population Normal (%) [9]: 92%; Population Pyknosed Nuclei (%) [9]: 11%; Population Tubulin-Different-Phenotype (%) [9]: 26%; Total Cell Count [9]: 532; Population Apoptotic (%) [10]: 12%; Population Fragmented Nuclei (%) [10]: 8%; Population Healthy Nuclei (%) [10]: 76%; Population Hoechst High Intensity Objects (%) [10]: 4%; Population Membrane Permeable-Phenotype (%) [10]: 9%; Population Mitochondria Different-Phenotype (%) [10]: 12%; Population Mitotic Cells (%) [10]: 87%; Population Normal (%) [10]: 95%; Population Pyknosed Nuclei (%) [10]: 14%; Population Tubulin-Different-Phenotype (%) [10]: 35%; Total Cell Count [10]: 420; Population Apoptotic (%) [11]: 66%; Population Fragmented Nuclei (%) [11]: 12%; Population Healthy Nuclei (%) [11]: 48%; Population Hoechst High Intensity Objects (%) [11]: 45%; Population Membrane Permeable-Phenotype (%) [11]: 1%; Population Mitochondria Different-Phenotype (%) [11]: 93%; Population Mitotic Cells (%) [11]: 33%; Population Normal (%) [11]: 54%; Population Pyknosed Nuclei (%) [11]: 39%; Population Tubulin-Different-Phenotype (%) [11]: 96%; Total Cell Count [11]: 288; Population Apoptotic (%) [12]: 74%; Population Fragmented Nuclei (%) [12]: 7%; Population Healthy Nuclei (%) [12]: 54%; Population Hoechst High Intensity Objects (%) [12]: 37%; Population Membrane Permeable-Phenotype (%) [12]: 2%; Population Mitochondria Different-Phenotype (%) [12]: 90%; Population Mitotic Cells (%) [12]: 25%; Population Normal (%) [12]: 62%; Population Pyknosed Nuclei (%) [12]: 37%; Population Tubulin-Different-Phenotype (%) [12]: 91%; Total Cell Count [12]: 217
